This is an account of results in paper PMC2670241 (Journal of neurochemistry, 2009).

In one assay the target is MOR23-1 (Mus musculus, UniProt Q8VG01). The assay is classed as cell-based. The note with it: read-out: Response normalized to the response of the same oocyte to 100 μM nonanoic acid.
Another assay deals with MOR32-11 (Mus musculus, UniProt Q8VF06). The assay is classed as cell-based. To be noted: for activation / activation at 3 µM / activation at 10 µM / activation at 30 µM: read-out: Response normalized to the response of the same oocyte to 100 μM nonanoic acid.
A further assay deals with MOR40-4 (S83). To be noted: ref Malnic et al., 1999; cited from earlier work.
The target of assay [1] is T1, MOR174-9 (mOR-EG) (Mus musculus, UniProt Q920P2).
T1 sequence (Q920P2 1-313): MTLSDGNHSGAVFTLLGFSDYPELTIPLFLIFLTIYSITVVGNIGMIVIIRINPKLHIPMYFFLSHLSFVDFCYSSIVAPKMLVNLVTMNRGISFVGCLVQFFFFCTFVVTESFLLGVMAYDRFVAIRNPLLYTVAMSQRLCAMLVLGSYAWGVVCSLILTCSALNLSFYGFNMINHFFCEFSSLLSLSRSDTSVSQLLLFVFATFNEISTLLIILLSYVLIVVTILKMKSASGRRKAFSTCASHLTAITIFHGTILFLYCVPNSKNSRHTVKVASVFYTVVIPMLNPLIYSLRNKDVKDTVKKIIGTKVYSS
The assay is classed as cell-based. The note with it: each at 100 μM, 15 sec application.

The test system of assay [2] is oocytes expressing Gαolf and CFTR, but no receptor. The assay can be described thus: Control oocytes expressing Gαolf and CFTR, but no receptor. To be noted: 100 μM, 15 sec application. The assay is classed as cell-based, Xenopus laevis. In outline:
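Xenopus oocytes were defolliculated with collagenase B for 2 h at room temperature and injected with human Gαolf (10 ng) and CFTR (1 ng) cRNA in 23 nl water, with no receptor. Under voltage clamp in ND96 (pH 7.5), test compounds from 1 M DMSO stocks, diluted in ND96, were applied for 15 sec. 1 mM IBMX served as receptor-independent CFTR activator. Read-out was current.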

Assay [3] has as its target T1, MOR174-9 (mOR-EG). To be noted: ref Abaffy et al., 2006; cited from earlier work.

MOR32-11, sequence (Q8VF06 1-312): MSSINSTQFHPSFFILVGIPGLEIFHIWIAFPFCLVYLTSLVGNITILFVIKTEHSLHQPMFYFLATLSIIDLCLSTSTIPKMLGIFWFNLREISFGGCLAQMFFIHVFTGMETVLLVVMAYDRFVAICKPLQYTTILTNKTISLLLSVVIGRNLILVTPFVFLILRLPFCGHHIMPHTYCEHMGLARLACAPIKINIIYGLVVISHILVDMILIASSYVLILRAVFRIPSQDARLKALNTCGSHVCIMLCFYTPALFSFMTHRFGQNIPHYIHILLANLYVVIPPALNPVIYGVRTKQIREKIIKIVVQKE

For the molecule `O=C(O)CCCCCBr` [6-Bromo-hexanoic acid, 6-bromohexanoic acid], at MOR23-1, the activation turned out to be 61 ± 7%, the activation at 3 µM came out at 0%, the activation at 10 µM was 0% and the activation at 30 µM came to 22 ± 6%. Moreover, the activation on MOR32-11 is 0%.

Take `O=C(O)CCCCCCCBr` [8-Bromo-octanoic acid, 8-bromooctanoic acid]: on MOR23-1, the activation came out at 32 ± 6%, the activation at 3 µM came to 0%, the activation at 10 µM came out at 0% and the activation at 30 µM turned out to be 43 ± 8%. In addition, the activation at MOR32-11 stood at 0%. Moreover, the “Response of MOR40-4 (S83) to odorant (previously shown)” value (from here on “Response of MOR40-4 (S83) to odorant”) in the assay on MOR40-4 (S83) is listed as “respond”.

Consider `O=C(O)CCCCCCCCCBr` [10-Bromo-decanoic acid, 10-bromodecanoic acid], for which the activation at MOR23-1 is 0%. Further, at MOR32-11, the activation amounted to 60 ± 4%, the activation at 3 µM was 0%, the activation at 10 µM was found to be 0% and the activation at 30 µM is 0%.

In the case of `O=C(O)CCCCCCCCCCBr` [11-Bromo-undecanoic acid], at MOR23-1, the activation is 0%. Besides, at MOR32-11, the activation was determined as 27 ± 10%, the activation at 3 µM is 0%, the activation at 10 µM worked out at 0% and the activation at 30 µM was 0%.

As for `O=C(O)CCCCCCCCCCCBr` [12-Bromo-dodecanoic acid], the activation worked out at 0% on MOR23-1 and 6 ± 2% at MOR32-11.

Regarding `C=C(C)[C@H]1CC=C(C)C(=O)C1` [(+) carvone], the “Response of MOR174-9 to odorant” value on MOR174-9 (mOR-EG) [1] was “does not respond”.

In the case of `C=C(C)[C@@H]1CC=C(C)C(=O)C1` [(−) carvone], the “Response of MOR174-9 to odorant” value on MOR174-9 (mOR-EG) [1] is “does not respond”.

Take `CCCCCCCCCC=O` [Decanal]: the activation at MOR23-1 turned out to be 0%. Further, on MOR32-11, the activation came to 23 ± 5%, the activation at 3 µM stood at 0%, the activation at 10 µM was 0% and the activation at 30 µM is 0%.

Consider `CCCCCCCCCC(=O)O` [Decanoic acid], for which the activation on MOR23-1 came to 0%. For the same molecule, at MOR32-11, the activation was determined as 122 ± 8%, the activation at 3 µM worked out at 0%, the activation at 10 µM is 13 ± 3% and the activation at 30 µM is 0%.

With `CCCCCCCCCCCC=O` [Dodecanal], the activation at MOR23-1 stood at 0%. For the same molecule, at MOR32-11, the activation came to 25 ± 3%, the activation at 3 µM is 0%, the activation at 10 µM came out at 0% and the activation at 30 µM turned out to be 0%.

Take `CCCCCCCCCCCC(=O)O` [Dodecanoic acid]: on MOR32-11, the activation at 3 µM came to 0%, the activation at 10 µM amounted to 0% and the activation at 30 µM came to 0%.

For `CCCCCCC(=O)O` [Heptanoic acid], on MOR23-1, the activation stood at 64 ± 10%, the activation at 3 µM was 0%, the activation at 10 µM was determined as 10 ± 3% and the activation at 30 µM stood at 17 ± 4%. At MOR32-11, the activation was 35 ± 6%, the activation at 3 µM is 0%, the activation at 10 µM was found to be 13 ± 5% and the activation at 30 µM was determined as 40 ± 12%. The “Saturation of dose-response at MOR32-11” value at MOR32-11 (up to a concentration of 1 mM, data not shown) is “failed to saturate”.

Turning to `CCCCCCCCC=O` [Nonanal], the activation on MOR23-1 worked out at 0%. Besides, at MOR32-11, the activation was determined as 32 ± 6%, the activation at 3 µM amounted to 0%, the activation at 10 µM amounted to 0% and the activation at 30 µM turned out to be 0%.

In the case of `CCCCCCCCC(=O)O` [Nonanoic acid], on MOR23-1, the activation was determined as 100%, the activation at 3 µM came to 0%, the activation at 10 µM came out at 11 ± 4% and the activation at 30 µM worked out at 48 ± 8%. Also, at MOR32-11, the activation stood at 100%, the activation at 3 µM came out at 0%, the activation at 10 µM was 25 ± 4% and the activation at 30 µM was 61 ± 8%. Besides, in the assay on MOR40-4 (S83), the “Response of MOR40-4 (S83) to odorant” value is reported as “respond”.

For the molecule `CCCCCCCC=O` [Octanal], on MOR23-1, the activation came out at 198 ± 27%, the activation at 3 µM stood at 35 ± 5%, the activation at 10 µM was found to be 76 ± 13% and the activation at 30 µM came to 107 ± 7%. Further, on MOR32-11, the activation came to 22 ± 6%, the activation at 3 µM stood at 0%, the activation at 10 µM stood at 0% and the activation at 30 µM was 0%.

On to `CCCCCCCC(=O)O` [Octanoic acid], for which, at MOR23-1, the activation was 178 ± 29%, the activation at 3 µM came to 70 ± 11%, the activation at 10 µM worked out at 112 ± 17% and the activation at 30 µM was 158 ± 12%. On MOR32-11, the activation stood at 76 ± 6%, the activation at 3 µM was found to be 0%, the activation at 10 µM came out at 27 ± 7% and the activation at 30 µM was 83 ± 14%. Further, the “Response of MOR40-4 (S83) to odorant” value in the assay with MOR40-4 (S83) is “respond”.

`CCCCCCCCO` [Octanol]: at MOR23-1, the activation turned out to be 100 ± 6%, the activation at 10 µM amounted to 23 ± 2% and the activation at 30 µM was found to be 68 ± 13%. In addition, the activation on MOR32-11 is 0%.

Turning to `CCCCCCCCCCC=O` [Undecanal], the activation on MOR23-1 is 0%. Besides, on MOR32-11, the activation came to 16 ± 3%, the activation at 3 µM turned out to be 0%, the activation at 10 µM is 0% and the activation at 30 µM was determined as 0%.

In the case of `O=C(O)CCCCCCCCCC(=O)O` [Undecanedioic acid], the activation at MOR23-1 and at MOR32-11 was 0% each time.

On to `CCCCCCCCCCC(=O)O` [Undecanoic acid], for which, at MOR23-1, the activation stood at 0%. At MOR32-11, the activation amounted to 98 ± 22%, the activation at 3 µM was determined as 0%, the activation at 10 µM is 0% and the activation at 30 µM is 26 ± 8%.

For `CCCCCCCCCCCO` [Undecanol], the activation was 0% at MOR23-1 and 6 ± 2% on MOR32-11.

On to `CCCCO` [butanol], for which, on MOR174-9 (mOR-EG) [1], the “Response of MOR174-9 to odorant” value was “does not respond”.

For the molecule `CCOc1cc(C=O)ccc1O` [ethyl vanillin], the “Response of MOR174-9 to odorant” value on MOR174-9 (mOR-EG) [1] is reported as “responds”. Besides, the “Response of oocytes expressing Gαolf and CFTR, but no receptor” value (shortened to “Response … but no receptor”) in assay [2] is listed as “do not respond”.

For `C=CCc1ccc(O)c(OC)c1` [eugenol], the “Response of MOR174-9 to odorant” value at MOR174-9 (mOR-EG) [1] was “responds”. The “Response … but no receptor” value in assay [2] is reported as “do not respond”.

As for `CC(C)=CCC/C(C)=C/CO` [geraniol], the “Response of MOR174-9 to odorant” value at MOR174-9 (mOR-EG) [1] is “does not respond”.

On to `COc1ccccc1O` [guaiacol], for which the “Response of MOR174-9 to odorant” value on MOR174-9 (mOR-EG) [1] was “does not respond”.

Regarding `C/C=C/c1ccc(OC)c(OC)c1` [methylisoeugenol], the “Antagonism of the response to eugenol of MOR174-9 expressed in oocytes” value on MOR174-9 (mOR-EG) [3] is “can antagonize”.

Consider `CCCCCCCCCO` [nonanol], for which the “Response of MOR40-4 (S83) to odorant” value in the assay on MOR40-4 (S83) is recorded as “respond”.

As for `COc1cc(C=O)ccc1O` [vanillin], on MOR174-9 (mOR-EG) [1], the “Response of MOR174-9 to odorant” value is on record as “responds”. Further, the “Response … but no receptor” value in assay [2] was “do not respond”.
